High-throughput results (PubChem BioAssay)
Calpain2 inh – blocks pig calpain II enzyme activity. purified calpain II, fluorogenic peptide substrate, 30 min. inhibition, % at 16 µM. 220,000 compounds, 0.37% hits;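 active = inhibition above about 50%, limit read from the data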
Wee1 degr inh – inhibitors of human Wee1 degradation; 220,000 compounds, 1.2% hits; HeLa Luc-Wee1K328M stability, luciferase luminescence; 100% = proteasome inhibitor MG132 effect; P30291; reporter increase, % at 5 µM; AID 1321;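 active = activation above the mean of all tested compounds plus 3 SD, set per screening run, cut at about 8.8% in these data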;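 also: cells exposed to compound for 20 h before luminescence read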
Target sequence (P30291 whole entry K328M): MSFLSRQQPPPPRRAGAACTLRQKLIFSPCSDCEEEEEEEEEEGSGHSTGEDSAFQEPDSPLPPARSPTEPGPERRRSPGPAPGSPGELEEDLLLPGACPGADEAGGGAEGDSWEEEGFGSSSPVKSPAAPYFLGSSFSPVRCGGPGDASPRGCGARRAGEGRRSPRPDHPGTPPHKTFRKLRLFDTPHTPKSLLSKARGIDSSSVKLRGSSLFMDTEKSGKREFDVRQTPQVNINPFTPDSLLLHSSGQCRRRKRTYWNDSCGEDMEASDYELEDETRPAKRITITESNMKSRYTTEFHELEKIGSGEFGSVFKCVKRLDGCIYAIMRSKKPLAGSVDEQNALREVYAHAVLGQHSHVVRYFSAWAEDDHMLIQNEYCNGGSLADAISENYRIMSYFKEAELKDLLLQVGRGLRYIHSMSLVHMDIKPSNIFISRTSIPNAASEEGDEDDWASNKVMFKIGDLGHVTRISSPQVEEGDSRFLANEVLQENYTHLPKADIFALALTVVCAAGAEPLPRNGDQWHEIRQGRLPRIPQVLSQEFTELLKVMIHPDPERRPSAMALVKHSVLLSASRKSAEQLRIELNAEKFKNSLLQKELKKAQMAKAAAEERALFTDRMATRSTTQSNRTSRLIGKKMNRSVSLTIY
TNF necrop inh – inhibitors of TNF-alpha induced necroptosis in Jurkat FADD-/- cells. Jurkat FADD-/- TNF necroptosis rescue, ATP luminescence, 24 h; 0 = TNF only, 100 = no-TNF cells. AID 463075. 220,000 compounds, 0.068% hits. activation (protection from cell death), % at 10 µM;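 active = activation, meaning protection from cell death, of at least 50% relative to plate controls; inactive = activation below 50%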;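 also: necroptosis triggered by 40 ng/mL TNF-alpha added together with compound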
L929 necroptosis – blocks zVAD induced death of L929 cells. L929 zVAD necroptosis rescue, ATP luminescence, 24 h; with zVAD 60 µM. viability rescue, % at 10 µM. 220,000 compounds, 0.38% hits. AID 1377;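 active = activation, scaled between plate controls, above about 75%, limit read from the data; inactive = activation under that limit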
Pf gamet viab – inhibitors of late stage P. falciparum gametocyte viability. inhibition, % at 10.9 µM. AID 743093. 150,000 compounds, 0.065% hits. P. falciparum stage V gametocytes, ATP luminescence, 24 h;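 active = inhibition above the mean plus 3 SD of compounds within the control limits, set per campaign, cut at about 38% in these data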
RBBP9 inhibitor – inhibitors of human serine hydrolase RBBP9 | O75884 | recombinant RBBP9, FP-Rh probe fluorescence polarization | inhibition, % at 7.94 µM | 220,000 compounds, 0.2% hits;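 active = inhibition above the campaign mean of all tested compounds plus 3 SD, cut at about 14% in these data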
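Material: RBBP9 protein. Amount: RBBP9 at 2.5 µM in dispensed solution, before mixing. Schedule: 30 min then 45 min, 25 °C. Medium: Tris buffer pH 8.0, NaCl, Pluronic. Measured by: fluorescence polarization. Measure: percent inhibition from mP, scaled between DMSO and no-protein wells. Replication: one well per compound.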
Wee1 degr conf – human Wee1 degradation inhibition, confirmation; HeLa Luc-Wee1K328M degradation, luminescence; vehicle 0%, proteasome-blocked wells 100%; activation, % at 5 µM; shares compounds with Wee1 degr inh; 1,100 compounds, 4% hits; AID 1410; in the data active = activation above about 8.9%
Hits are given with their value. This is a sample that favours compounds with a hit; in the whole collection about 2.1% have one here.

What do the screens show for `O=C(Cn1nc(-c2ccccc2Cl)ccc1=O)Nc1ccccc1-c1ccccc1`?
Calpain2 inh: inactive; Wee1 degr inh: 25; TNF necrop inh: inactive; L929 necroptosis: inactive; RBBP9 inhibitor: inactive; Wee1 degr conf: inactive

Results for Fc1ccc(CSc2ccc(-c3ccco3)nn2)cc1 ?
Calpain2 inh: inactive; Wee1 degr inh: 12; TNF necrop inh: inactive; L929 necroptosis: inactive; Pf gamet viab: inactive; RBBP9 inhibitor: inactive; Wee1 degr conf: inactive

Results for Cc1cc(C)n2nc(C(=O)NCc3ccco3)cc2n1 ?
Calpain2 inh: inactive; Wee1 degr inh: 17; TNF necrop inh: inactive; L929 necroptosis: inactive; Pf gamet viab: inactive; RBBP9 inhibitor: inactive; Wee1 degr conf: inactive

Results for COc1ccc2c(COC(=O)CC3Sc4ccccc4NC3=O)cc(=O)oc2c1 (stereo not drawn) ?
Calpain2 inh: inactive; Wee1 degr inh: 11; TNF necrop inh: inactive; L929 necroptosis: inactive; RBBP9 inhibitor: inactive; Wee1 degr conf: inactive

What do the screens show for `O=C(COc1ccc(Br)cc1Cl)NC(=O)Nc1ccc2c(c1)OCCO2`?
Calpain2 inh: inactive; Wee1 degr inh: inactive; TNF necrop inh: inactive; L929 necroptosis: inactive; Pf gamet viab: inactive; RBBP9 inhibitor: inactive

What do the screens show for `CCNS(=O)(=O)c1ccc(NS(=O)(=O)c2cc(C)ccc2C)cc1`?
Calpain2 inh: inactive; Wee1 degr inh: 13; TNF necrop inh: inactive; L929 necroptosis: inactive; Pf gamet viab: inactive; RBBP9 inhibitor: inactive; Wee1 degr conf: inactive

What do the screens show for `COc1cccc(NC(=O)C2CC(=O)OC23CCOC(C)(C)C3)c1` (stereo not drawn)?
Calpain2 inh: inactive; Wee1 degr inh: 24; TNF necrop inh: inactive; L929 necroptosis: inactive; RBBP9 inhibitor: inactive; Wee1 degr conf: inactive

What do the screens show for `COc1ccc(C2CC(c3ccc4ccccc4c3)=NN2C(=O)COC(=O)C2CCC(=O)N2)cc1` (stereo not drawn)?
Calpain2 inh: inactive; Wee1 degr inh: 14; TNF necrop inh: inactive; L929 necroptosis: inactive; Pf gamet viab: inactive; RBBP9 inhibitor: inactive; Wee1 degr conf: inactive

How did CCOC(=O)C1=C(c2ccccc2)NC(N)=NC1c1ccc(OCc2ccc(Cl)cc2)c(OC)c1 (stereo not drawn) do in these assays?
Calpain2 inh: inactive; Wee1 degr inh: inactive; TNF necrop inh: inactive; L929 necroptosis: inactive; Pf gamet viab: inactive; RBBP9 inhibitor: inactive

Results for OC1CCN(c2c3c(nc4cc(-c5cccc(F)c5)nn24)CCCC3)CC1 ?
Calpain2 inh: inactive; Wee1 degr inh: inactive; TNF necrop inh: inactive; L929 necroptosis: inactive; Pf gamet viab: inactive; RBBP9 inhibitor: inactive

How did COc1cc(/C=N/NC(=O)CSc2cc(C)c(Br)cc2C)ccc1O do in these assays?
Calpain2 inh: inactive; Wee1 degr inh: inactive; TNF necrop inh: inactive; L929 necroptosis: inactive; Pf gamet viab: inactive; RBBP9 inhibitor: inactive

How did O=C1CCC/C(=N/NC(=O)c2sc3ccccc3c2Cl)C1 do in these assays?
Calpain2 inh: inactive; Wee1 degr inh: inactive; TNF necrop inh: inactive; L929 necroptosis: inactive; Pf gamet viab: inactive; RBBP9 inhibitor: inactive

Results for Cc1nc(Nc2ccccc2Cl)sc1C(=O)Nc1ccccc1 ?
Calpain2 inh: inactive; Wee1 degr inh: 17; TNF necrop inh: inactive; L929 necroptosis: inactive; Pf gamet viab: inactive; RBBP9 inhibitor: inactive; Wee1 degr conf: inactive

How did C=CCNC(=O)CC(=O)N/N=C/c1ccc(C(=O)OC)cc1 do in these assays?
Calpain2 inh: inactive; Wee1 degr inh: inactive; TNF necrop inh: inactive; L929 necroptosis: inactive; RBBP9 inhibitor: inactive

How did COc1ccc(/C=C/C(=O)NC(=S)N2CCN(c3ccccc3OC)CC2)cc1 do in these assays?
Calpain2 inh: inactive; Wee1 degr inh: 12; TNF necrop inh: inactive; L929 necroptosis: inactive; Pf gamet viab: inactive; RBBP9 inhibitor: inactive; Wee1 degr conf: inactive

How did CCc1nc(C)cc2c1sc1ccccc12 do in these assays?
Calpain2 inh: inactive; Wee1 degr inh: 25; TNF necrop inh: inactive; L929 necroptosis: inactive; Pf gamet viab: inactive; RBBP9 inhibitor: inactive; Wee1 degr conf: inactive

How did NC(=O)CNC(=O)C1CCCc2c1[nH]c1ccc(Cl)cc21 (stereo not drawn) do in these assays?
Calpain2 inh: inactive; Wee1 degr inh: inactive; TNF necrop inh: inactive; L929 necroptosis: inactive; Pf gamet viab: inactive; RBBP9 inhibitor: inactive

How did CCOC(=O)C1=C(C)N(CCCC(=O)O)C(=O)NC1c1ccc2ccccc2c1 (stereo not drawn) do in these assays?
Pf gamet viab: inactive

What do the screens show for `CC1CN=C(N(C(=O)Nc2ccccc2)c2ccc(S(=O)(=O)N3CCOCC3)cc2)S1` (stereo not drawn)?
Calpain2 inh: inactive; Wee1 degr inh: inactive; TNF necrop inh: inactive; L929 necroptosis: inactive; RBBP9 inhibitor: inactive

Results for Clc1cccc(-c2cc3nc4c(c(N5CCNCC5)n3n2)CCCC4)c1 ?
Calpain2 inh: inactive; Wee1 degr inh: 12; TNF necrop inh: inactive; L929 necroptosis: inactive; RBBP9 inhibitor: inactive; Wee1 degr conf: inactive

How did CCN(CC)C(=O)c1sc2c(c1C)c(=O)n(-c1ccc(OC)cc1OC)c(=O)n2CC(=O)c1ccccc1 do in these assays?
Calpain2 inh: inactive; Wee1 degr inh: 12; TNF necrop inh: inactive; L929 necroptosis: inactive; Pf gamet viab: inactive; RBBP9 inhibitor: inactive; Wee1 degr conf: inactive

How did CC1CCCC(C)N1C(=O)CNCc1ccc2c(c1)OCO2 (stereo not drawn) do in these assays?
Pf gamet viab: inactive

Results for Oc1ccc2oc3c(c2c1/C=N/n1cnnc1)CCCC3 ?
Calpain2 inh: inactive; Wee1 degr inh: inactive; TNF necrop inh: inactive; L929 necroptosis: inactive; Pf gamet viab: inactive; RBBP9 inhibitor: inactive

How did CCCSc1nsc(NC(=O)CCC)n1 do in these assays?
Calpain2 inh: inactive; Wee1 degr inh: 13; TNF necrop inh: inactive; L929 necroptosis: inactive; Pf gamet viab: inactive; RBBP9 inhibitor: inactive; Wee1 degr conf: inactive

How did CCNC(=S)N1CCc2cc(OC)c(OC)cc2C1COc1ccccc1OC (stereo not drawn) do in these assays?
Calpain2 inh: inactive; Wee1 degr inh: inactive; TNF necrop inh: inactive; L929 necroptosis: inactive; Pf gamet viab: inactive; RBBP9 inhibitor: inactive

How did NS(=O)(=O)c1cccc(NC(=O)COC(=O)CN2C(=O)C3CC=CCC3C2=O)c1 (stereo not drawn) do in these assays?
Calpain2 inh: inactive; Wee1 degr inh: inactive; TNF necrop inh: inactive; L929 necroptosis: inactive; Pf gamet viab: inactive; RBBP9 inhibitor: inactive

Results for CCCCN(Cc1ccccc1)C(=O)c1cnc2n(c1=O)CCS2 ?
Calpain2 inh: inactive; Wee1 degr inh: inactive; TNF necrop inh: inactive; L929 necroptosis: inactive; Pf gamet viab: inactive; RBBP9 inhibitor: inactive
